Measurements from ChEMBL document CHEMBL1144766, “Discovery of quinolinediones exhibiting a heat shock response and angiogenesis inhibition” (J Med Chem, 2008).
Calls of active or inactive are those of the source. No cut-off for these calls is given here.

Tests used:
[1] = (§1) Cytotoxicity against human NCI60 cells; type: functional; conditions: for TGI: read-out: Log TGI (converted)
[2] = target: Heat shock protein HSP 90-beta (Homo sapiens) (UniProt P08238); experiment: Binding affinity to N-terminal ATP binding site of Hsp90 at 100 uM after 30 mins
In short: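 Compounds were made up in DMSO at 35 mM (stock) just before use and added to whole cell lysates at 100 µM final. Lysates were held on ice for 30 min, then incubated with geldanamycin-derivatized agarose beads at 4 °C with rocking for 60 min. Beads were washed, and eluted proteins were run on gels and blotted for Hsp90. Loss of the Hsp90 band indicated competition.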

[3] = tested on: NCI60; experiment: as §1; type: functional
[4] = tested on: HUVEC; experiment: Antiangiogenic activity in HUVEC assessed as number of junctions at 0.01 ug/ml after 24 hrs relative to control; type: functional, Homo sapiens
In short: (§2)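 HUVEC grown in EGM-2. Matrigel was gelled in wells (15 min room temperature, then 30 min at 37 °C) and seeded with HUVEC at 2 × 10⁵ cells/mL. Compound was added in culture medium. After 24 h, cords and junctions were imaged by inverted microscope and digital camera. Cord length and junction number were measured relative to untreated controls.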

[5] = tested on: HUVEC; experiment: Effect on HUVEC growth at 1.0 ug/ml relative to control; type: functional, Homo sapiens
[6] = tested on: HUVEC; experiment: Effect on HUVEC growth at 0.001 ug/ml relative to control; type: functional, Homo sapiens
[7] = tested on: HUVEC; experiment: Antiangiogenic activity in HUVEC assessed as cord length at 0.001 ug/ml after 24 hrs relative to control; type: functional, cell-based; conditions: Homo sapiens; in short: as §2
[8] = tested on: HUVEC; experiment: Antiangiogenic activity in HUVEC assessed as cord length at 0.1 ug/ml after 24 hrs relative to control; type: functional, cell-based; conditions: Homo sapiens; in short: as §2
[9] = tested on: HUVEC; experiment: Antiangiogenic activity in HUVEC assessed as number of junctions at 0.001 ug/ml after 24 hrs relative to control; type: functional, cell-based; conditions: Homo sapiens; in short: as §2
[10] = tested on: HUVEC; experiment: Antiangiogenic activity in HUVEC assessed as cord length at 1.0 ug/ml after 24 hrs relative to control; type: functional, cell-based; conditions: Homo sapiens; in short: as §2
[11] = tested on: HUVEC; experiment: Antiangiogenic activity in HUVEC assessed as number of junctions at 0.1 ug/ml after 24 hrs relative to control; type: functional, Homo sapiens; in short: as §2
[12] = tested on: HUVEC; experiment: Growth inhibition of HUVEC after 48 hrs by sulforhodamine B assay; type: cell-based; conditions: human
In short: (§3)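 Sulforhodamine B assay. Cells were seeded and incubated 24 h, then exposed to serial compound dilutions for 48 h. Plates were fixed with trichloroacetic acid, stained with SRB and read for optical density. GI50 was calculated from the OD data as the concentration giving 50% reduction in net protein increase. HUVEC were grown in EGM-2.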

[13] = tested on: HUVEC; experiment: Antiangiogenic activity in HUVEC assessed as cord length at 0.01 ug/ml after 24 hrs relative to control; type: functional, cell-based; conditions: Homo sapiens; in short: as §2
[14] = tested on: HUVEC; experiment: Effect on HUVEC growth at 10 ug/ml relative to control; type: functional, Homo sapiens
[15] = tested on: NCI-H460; experiment: Growth inhibition of human NCI-H460 cells after 48 hrs by sulforhodamine B assay; type: functional; in short: as §3
[16] = tested on: HUVEC; experiment: Effect on HUVEC growth at 0.1 ug/ml relative to control; type: functional, Homo sapiens
[17] = tested on: HUVEC; experiment: Effect on HUVEC growth at 0.01 ug/ml relative to control; type: functional, Homo sapiens
[18] = tested on: HUVEC; experiment: Antiangiogenic activity in HUVEC assessed as cord length at 10 ug/ml after 24 hrs relative to control; type: functional, Homo sapiens; in short: as §2
[19] = tested on: MCF7; experiment: Growth inhibition of human MCF7 cells after 48 hrs by sulforhodamine B assay; type: functional; in short: as §3
[20] = tested on: HUVEC; experiment: Antiangiogenic activity in HUVEC assessed as number of junctions at 1.0 ug/ml after 24 hrs relative to control; type: functional, Homo sapiens; in short: as §2

Sequence of Heat shock protein HSP 90-beta (Homo sapiens) (P08238 whole entry): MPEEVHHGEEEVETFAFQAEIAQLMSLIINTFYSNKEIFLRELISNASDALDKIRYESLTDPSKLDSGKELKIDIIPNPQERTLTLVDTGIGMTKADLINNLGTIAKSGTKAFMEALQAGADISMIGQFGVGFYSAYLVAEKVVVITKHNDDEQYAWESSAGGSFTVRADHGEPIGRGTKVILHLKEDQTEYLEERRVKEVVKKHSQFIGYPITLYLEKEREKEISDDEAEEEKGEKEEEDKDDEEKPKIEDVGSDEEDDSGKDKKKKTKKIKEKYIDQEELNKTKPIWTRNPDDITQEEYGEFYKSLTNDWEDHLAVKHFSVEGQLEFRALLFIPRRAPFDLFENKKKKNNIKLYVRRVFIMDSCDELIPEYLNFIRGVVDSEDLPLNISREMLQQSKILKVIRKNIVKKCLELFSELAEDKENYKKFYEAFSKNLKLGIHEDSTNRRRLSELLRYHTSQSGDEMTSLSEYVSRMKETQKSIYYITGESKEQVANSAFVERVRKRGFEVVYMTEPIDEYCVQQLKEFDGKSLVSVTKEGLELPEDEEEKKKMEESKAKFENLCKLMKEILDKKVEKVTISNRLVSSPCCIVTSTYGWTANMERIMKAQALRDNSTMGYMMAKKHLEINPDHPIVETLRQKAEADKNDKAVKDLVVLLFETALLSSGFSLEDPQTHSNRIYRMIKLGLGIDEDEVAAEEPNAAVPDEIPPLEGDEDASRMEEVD

Structure (SMILES) | GI50 [1] | LC50 [1] | TGI [1] | Activity [2] | other results
COc1cc(CNC2=CC(=O)c3nc(-c4ccccc4)ccc3C2=O)cc(OC)c1OC | 2340 nM | 66.1 µM | 15.5 µM | inactive | –
O=C1C(N2CC2)=CC(=O)c2nc(-c3ccccc3)ccc21 | 27.5 nM | 2.04 µM | 0.324 µM | inactive | –
O=C1C=C(N2CC2)C(=O)c2nc(-c3ccccc3)ccc21 | 85.1 nM | 17.8 µM | 3.31 µM | inactive | –
COc1cc(CNC2=CC(=O)c3ccc(-c4ccccc4)nc3C2=O)cc(OC)c1OC | 57500 nM | – | – | inactive | Activity [3]: inactive
O=C1C(N2CC2)=CC(=O)c2nc(-c3ccc(-c4ccccc4)cc3)ccc21 | 7940 nM | 64.6 µM | 26.9 µM | inactive | –
O=C1C(N2CCCC2)=CC(=O)c2nc(-c3ccccc3)ccc21 | 44700 nM | – | – | inactive | Activity [3]: inactive
O=C1C=C(NCc2ccccc2)C(=O)c2nc(-c3ccccc3)ccc21 | 33100 nM | – | – | inactive | Activity [3]: inactive
Cc1cc2c(nc1-c1ccccc1)C(=O)C=C(N1CC1)C2=O | – | – | – | inactive | –
O=C1C(NCc2ccccc2)=CC(=O)c2nc(-c3ccccc3)ccc21 | 1700 nM | 66.1 µM | 15.5 µM | inactive | –
COCCCNC1=CC(=O)c2nc(-c3ccccc3)ccc2C1=O | 3550 nM | 66.1 µM | 19.1 µM | inactive | –
COc1cc(-c2ccc3c(n2)C(=O)C(NCc2ccccc2)=CC3=O)cc(OC)c1OC | 2690 nM | – | 63.1 µM | inactive | Activity [4]: 50%; Activity [5]: 64%; Activity [6]: 102%; Activity [7]: inactive; Activity [8]: inactive; Activity [9]: inactive; Activity [10]: inactive; Activity [11]: 50%; Activity [12]: 1.9 µg/mL; Activity [13]: inactive; Activity [14]: 14%; Activity [3]: inactive; Activity [15]: 0.43 µg/mL; Activity [16]: 91%; Activity [17]: 118%; Activity [18]: 75%; Activity [19]: 0.35 µg/mL; Activity [20]: 50%
Cc1ccc2c(n1)C(=O)C=C(N1CC1)C2=O | 513 nM | 7.94 µM | 2.04 µM | inactive | –
COC1=CC(=O)c2nc(-c3cc(OC)c(OC)c(OC)c3)ccc2C1=O | – | – | – | inactive | Activity ([4]; Homo sapiens): inactive; Activity [5]: 2%; Activity [6]: 106%; Activity [7]: inactive; Activity [8]: inactive; Activity [9]: inactive; Activity [10]: inactive; Activity [11]: 50%; Activity [12]: 0.28 µg/mL; Activity [13]: inactive; Activity [14]: 23%; Activity [15]: 1.9 µg/mL; Activity [16]: 90%; Activity [17]: 117%; Activity [19]: 0.24 µg/mL; Activity [20]: 50%
COc1cc2c(nc1C)C(=O)C(N1CC1)=CC2=O | 275 nM | 4.37 µM | 0.832 µM | inactive | –
COCCCNC1=CC(=O)c2ccc(-c3ccccc3)nc2C1=O | 5500 nM | 70.8 µM | 28.8 µM | inactive | –
COc1cc(-c2ccc3c(n2)C(=O)C=C(NCc2ccccc2)C3=O)cc(OC)c1OC | – | – | – | inactive | Activity ([4]; Homo sapiens): inactive; Activity [5]: 64%; Activity [6]: 104%; Activity [7]: inactive; Activity [8]: inactive; Activity [9]: inactive; Activity [10]: inactive; Activity ([11]; Homo sapiens): inactive; Activity [12]: 1.9 µg/mL; Activity [13]: inactive; Activity [14]: 13%; Activity [3]: inactive; Activity [15]: 0.65 µg/mL; Activity [16]: 64%; Activity [17]: 92%; Activity [18]: 75%; Activity [19]: 0.52 µg/mL; Activity ([20]; Homo sapiens): inactive
COc1cc2c(nc1-c1ccccc1)C(=O)C(N1CC1)=CC2=O | 525 nM | 4.9 µM | 1.66 µM | inactive | –
COc1cc(-c2ccc3c(n2)C(=O)C=C(N2CC2)C3=O)cc(OC)c1OC | 589 nM | 5.5 µM | 1.78 µM | inactive | –
C=CCNC1=CC(=O)c2nc(-c3ccccc3)ccc2C1=O | 1910 nM | 43.7 µM | 14.1 µM | inactive | –
